# In ChEMBL document CHEMBL4334446, “Evaluating the effects of fluorine on biological properties and metabolic stability of some antitubulin 3-substituted 7-phenyl-pyrroloquinolinones” (Eur J Med Chem, 2019):
# Assays:
# [1] = Stability in phosphate buffer at pH 7.4 at 10 uM incubated for 30 mins by HPLC analysis; format: physicochemical; conditions: pH 7.4, 0.5 h
# Procedure, shortened: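 No microsomes or NADPH: compound (10 μM final) held in 0.1 M KH₂PO₄ pH 7.4 at 37 °C. Samples taken at 0 and 30 min, quenched with ice-cold acetonitrile, centrifuged, analysed by HPLC with fluorescence detection. Percent parent remaining relative to 0 min; mean ± SD, n = 3.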
# [2] = Selectivity ratio of GI50 for human PBL cells to GI50 for human Jurkat cells incubated for 72 hrs by MTT assay
# Procedure, shortened: (§1)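 Leukemia cells (CEM, DND-41, Jurkat) were grown in RPMI-1640 at 8×10³ cells/well and left 18 h. Donor PBL were gradient-separated, held overnight in RPMI-1640/10% FBS, and non-adherent cells set at 5×10^5 cells/mL without PHA (resting). Both were exposed 72 h to graded concentrations, read by MTT. The ratio is PBL GI50 over leukemia GI50.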
# HeLa = assay: Growth inhibition of human HeLa cells incubated for 72 hrs by MTT assay; format: functional
# [3] = Time-dependent metabolic stability in human liver microsomes at 10 uM incubated for 30 mins in presence of NADPH by HPLC analysis; format: ADME, Microsome; conditions: 0.5 h
# Procedure, shortened: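 Pooled mixed-gender HLMs (0.5 mg/mL) plus 1 mM NADPH in 0.1 M KH₂PO₄ pH 7.4, compound 10 μM final, 37 °C. Reaction started with microsomes after 3-min equilibration. Stopped with ice-cold acetonitrile at 0, 2, 5, 15, 30 min, then HPLC-fluorescence of supernatant. Percent remaining vs 0 min (mean ± SD, n = 3). Half-life = 0.693/k from linear regression of Ln % remaining vs time.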
# [4] = Metabolic stability in human liver microsomes at 10 uM incubated for 15 mins in presence of NADPH and non-selective CYP inhibitor quercetin by HPLC analysis; format: ADME, Microsome; conditions: 0.25 h
# Procedure, shortened: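 Compound (10 µM) was incubated 0 and 15 min at 37 °C with pooled HLMs and 1 mM NADPH in 0.1 M KH2PO4 pH 7.4, with or without 100 µM quercetin. Parent remaining was measured by HPLC-fluorescence relative to 0 min; mean ± SD, n = 3.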
# [5] = Metabolic stability in human liver microsomes assessed as half life at 10 uM incubated for 30 mins in presence of NADPH by HPLC analysis; format: ADME, Microsome
# Procedure, shortened: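 Compound (10 µM) was incubated at 37 °C with 0.5 mg/mL pooled HLMs and 1 mM NADPH in 0.1 M KH2PO4 pH 7.4, sampled at 0, 2, 5, 15 and 30 min. Controls without NADPH, or buffer only, ran 0 and 30 min. Parent was quantified by HPLC-fluorescence as % of the 0 min level, n = 3. t1/2 = 0.693/k, with k from regression of ln % remaining versus time.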
# [6] = Growth inhibition of human PBL cells incubated for 72 hrs by MTT assay; format: cell-based; conditions: PBL cells (peripheral blood lymphocytes)
# Procedure, shortened: (§2)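 PBL from healthy donors were isolated on a Lymphoprep gradient, held overnight in RPMI-1640 with 10% FBS, and the non-adherent cells resuspended at 5 × 10^5 cells/mL. Proliferating cultures got 2.5 µg/mL PHA; resting cultures got none. Compound was added at several concentrations for 72 h and viability read by MTT. GI50 reported as mean ± SEM of three experiments.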
# MCF7 = assay: Growth inhibition of human MCF7 cells incubated for 72 hrs by MTT assay; format: functional; conditions: MCF7, 72 h
# [7] = Selectivity ratio of GI50 for human PBL cells to GI50 for human CEM cells incubated for 72 hrs by MTT assay; format: functional; procedure, shortened: as §1
# [8] = Growth inhibition of PHA-stimulated human PBL cells incubated for 72 hrs by MTT assay; format: cell-based; conditions: PHA-stimulated PBL cells (peripheral blood lymphocytes); procedure, shortened: as §2
# Jurkat = assay: Growth inhibition of human Jurkat cells incubated for 72 hrs by MTT assay; format: functional
# Procedure, shortened: (§3)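 Leukemia lines were grown in RPMI-1640; the CEM^Vbl-100 medium also contained 100 ng/mL vinblastine. Cells were seeded at 8 × 10³ per well and left 18 h at 37 °C, 5% CO2. Medium was then replaced with fresh medium holding graded compound concentrations (DMSO stocks), in triplicate, for 72 h. Viability was read by MTT, and GI50 = concentration inhibiting proliferation 50%.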
# [9] = Selectivity ratio of GI50 for human PBL cells to GI50 for human DND41 cells incubated for 72 hrs by MTT assay; procedure, shortened: as §1
# [10] = Selectivity ratio of GI50 for PHA-stimulated human PBL cells to GI50 for human DND41 cells incubated for 72 hrs by MTT assay
# Procedure, shortened: (§4)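 Leukemia cells (CEM, DND-41, Jurkat) were grown in RPMI-1640 at 8×10³ cells/well and left 18 h. Donor PBL were gradient-separated, held overnight, and non-adherent cells set at 5×10^5 cells/mL with 2.5 µg/mL PHA. Both were exposed 72 h at 37 °C to graded compound concentrations, read by MTT. The ratio is PBL GI50 over leukemia GI50.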
# CCRF-CEM = assay: Growth inhibition of human CEM cells incubated for 72 hrs by MTT assay; format: functional; procedure, shortened: as §3
# [11] = Selectivity ratio of GI50 for PHA-stimulated human PBL cells to GI50 for human CEM cells incubated for 72 hrs by MTT assay; procedure, shortened: as §4
# HT-29 = assay: Growth inhibition of human HT-29 cells incubated for 72 hrs by MTT assay; format: functional; conditions: HT-29, 72 h
# RS4-11 = assay: Growth inhibition of human RS4:11 cells incubated for 72 hrs by MTT assay; format: functional; conditions: RS4-11, 72 h; procedure, shortened: as §3
# [12] = Growth inhibition of multidrug-resistant human CEM/VBL100 cells incubated for 72 hrs by MTT assay; format: functional; conditions: CEM/VBL100, 72 h; procedure, shortened: as §3
# Tubulin = Tubulin (Bos taurus, UniProt Q6B856+Q862L2+Q862F3); assay: Inhibition of bovine brain tubulin polymerization preincubated for 15 mins followed by GTP addition and measured for 20 mins by turbidimetry-based spectrophotometric method
# Procedure, shortened: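 Bovine brain tubulin (10 µM) was preincubated with varying compound concentrations in 0.8 M monosodium glutamate, pH 6.6, for 15 min at 30 °C, then cooled to 0 °C. GTP was added to 0.4 mM final and the mix warmed to 30 °C. Turbidity was followed at 350 nm. IC50 = concentration inhibiting extent of assembly 50% after 20 min.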
# Tubulin (Bos taurus) = Tubulin (Bos taurus) (UniProt Q6B856+Q862L2+Q862F3); assay: Inhibition of [3H]colchicine binding to bovine brain tubulin at 5 uM relative to control
# Procedure, shortened: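 Bovine brain tubulin at 1 µM was incubated with 5 µM [3H]colchicine and the test compound at 5 µM. Inhibition of colchicine binding was measured relative to a control.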
# [13] = Selectivity ratio of GI50 for PHA-stimulated human PBL cells to GI50 for human Jurkat cells incubated for 72 hrs by MTT assay; procedure, shortened: as §4
Stability [1],GI50 (HeLa),Stability [3],Stability [4],half-life at 10 µM [5],GI50 (MCF7),GI50 (Jurkat),GI50 (CCRF-CEM),GI50 (HT-29),GI50 (RS4-11),IC50 (Tubulin),inhibition (Tubulin (Bos taurus)),Structure (SMILES),RatioGI50 [2],GI50 at 72 h [6],RatioGI50 [7],GI50 at 72 h [8],RatioGI50 [9],RatioGI50 [10],RatioGI50 [11],GI50 [12],further results
Stable,11 nM,Unstable,Stable,17.3 min,40 nM,0.5 nM,14 nM,32 nM,2 nM,570 nM,73%,CCn1ccc2c3c(=O)cc(-c4ccccc4)[nH]c3ccc21,10000 - 30000,> 100000 nM,10000 - 30000,7600 nM,10000 - 30000,10000 - 30000,10000 - 30000,4 nM,RatioGI50 [13]: 10000 - 30000
Stable,1.2 nM,Unstable,Stable,11.4 min,247 nM,0.19 nM,3.1 nM,1.1 nM,0.09 nM,960 nM,77%,CCn1ccc2c3c(=O)cc(-c4ccccc4F)[nH]c3ccc21,10000 - 30000,28000 nM,10000 - 30000,15200 nM,10000 - 30000,10000 - 30000,10000 - 30000,1.1 nM,RatioGI50 [13]: 10000 - 30000
